# Measurements gathered from unrelated publications.
# Target: Protein kinase C epsilon type (PRKCE, Homo sapiens, UniProt Q02156)
# Sequence (Q02156 1-737, as in one of the studies): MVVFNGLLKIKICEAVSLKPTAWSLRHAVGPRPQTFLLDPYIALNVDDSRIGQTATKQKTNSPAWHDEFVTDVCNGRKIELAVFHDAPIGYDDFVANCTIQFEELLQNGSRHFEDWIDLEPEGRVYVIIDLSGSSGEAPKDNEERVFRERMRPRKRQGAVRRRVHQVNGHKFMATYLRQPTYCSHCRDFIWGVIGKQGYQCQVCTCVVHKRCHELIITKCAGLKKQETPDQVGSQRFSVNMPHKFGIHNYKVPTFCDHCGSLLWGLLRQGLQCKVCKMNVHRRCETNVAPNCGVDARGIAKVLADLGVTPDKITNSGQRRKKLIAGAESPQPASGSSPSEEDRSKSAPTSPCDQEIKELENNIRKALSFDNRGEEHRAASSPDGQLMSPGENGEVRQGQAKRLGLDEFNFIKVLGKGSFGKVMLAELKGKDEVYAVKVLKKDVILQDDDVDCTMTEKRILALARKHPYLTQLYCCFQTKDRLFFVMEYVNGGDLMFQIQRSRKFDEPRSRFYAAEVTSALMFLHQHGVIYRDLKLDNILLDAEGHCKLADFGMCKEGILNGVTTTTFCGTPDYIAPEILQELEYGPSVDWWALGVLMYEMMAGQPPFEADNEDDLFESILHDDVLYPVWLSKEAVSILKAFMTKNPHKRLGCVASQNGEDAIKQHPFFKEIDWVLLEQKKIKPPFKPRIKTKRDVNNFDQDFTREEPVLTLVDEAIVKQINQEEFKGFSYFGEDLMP
SMILES,assay,setting,endpoint,result
CC(C)(C)c1cc(C=C(C#N)C#N)cc(Br)c1O,"enzyme activity, inhibitor",0.5 µM,remaining activity,108%
Cn1cncc1[C@](O)(COc1ccc(C#N)cc1-c1ccc(OC(F)(F)F)cc1)c1ccc(C#N)cc1,"cell-free assay, competition with immobilised ligand",1 µM,remaining binding,79%
COc1cc(Nc2ncc(F)c(Nc3ccc4c(n3)NC(=O)C(C)(C)O4)n2)cc(OC)c1OC,binding,10 µM,inhibition,73%
O=c1[nH]c2ccccc2n1C1CCN(Cc2ccc(-c3[nH]c4cc5ncnc5cc4nc3-c3ccccc3)cc2)CC1,cell-free assay,0.5 µM,remaining signal,109%
Cn1cc(-c2cccc(N3CCc4c(sc5c4CC(C)(C)C5)C3=O)c2CO)cc(Nc2ccncn2)c1=O,"enzyme activity, inhibitor",1 µM,inhibition,1%
COc1ncccc1-c1cnn2ccc(N3CCN(C(=O)OC(C)C)CC3)nc12,"binding, competition with immobilised ligand",1 µM,remaining binding,76%
Cn1cc(-c2cc(F)cc(N3CCn4c(cc5c4CCCC5)C3=O)c2CO)cc(Nc2ccc(N3CCN(C4COC4)CC3)cn2)c1=O,"enzyme activity, inhibitor",0.1 µM,inhibition,-4%
C#Cc1n[nH]c2c(-c3cn([C@@H](C)c4ccccn4)c(=O)[nH]c3=O)cc(F)cc12,"enzyme activity, inhibitor",0.1 µM,inhibition,4.1%
